Results: PMC10449972 (Clinical Pharmacokinetics, 2023)

Key:
[1] = test system: hepatic HSD-1; conditions: lowest daily dose of 1 mg ABT-384, last day of dosing; cited from earlier work
[2] = target: T1, hepatic HSD-1 (Homo sapiens, UniProt P28845); assay: Hepatic HSD-1 activity, urinary ratio; assay type: in vivo, human (healthy adults); conditions: regimens as low as 0.2 mg once daily, lowest dose tested
Procedure, shortened: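 Healthy adults in low-dose multiple-dose cohorts were given oral test compound: 3 mg loading then 0.2 mg once daily (days 2–14); 0.4 mg once daily (days 1–14); or 0.7 or 2 mg single dose, 6-day washout, then once daily (days 7–20). First-morning urine was collected predose and on scheduled days, and steroids were measured by LC-MS/MS. Activity ratio was fitted against time-matched model-predicted plasma concentration using a sigmoid inhibitory Imax model.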

[3] = target: human HSD-1; conditions: measured in vitro; cited from earlier work
[4] = target: T2, HSD-1 (Homo sapiens, UniProt P28845); assay: TMDD model component: binding of SPI-62 to its pharmacological target HSD-1; assay type: in vivo, human (healthy adults)
T2 sequence (P28845 whole entry): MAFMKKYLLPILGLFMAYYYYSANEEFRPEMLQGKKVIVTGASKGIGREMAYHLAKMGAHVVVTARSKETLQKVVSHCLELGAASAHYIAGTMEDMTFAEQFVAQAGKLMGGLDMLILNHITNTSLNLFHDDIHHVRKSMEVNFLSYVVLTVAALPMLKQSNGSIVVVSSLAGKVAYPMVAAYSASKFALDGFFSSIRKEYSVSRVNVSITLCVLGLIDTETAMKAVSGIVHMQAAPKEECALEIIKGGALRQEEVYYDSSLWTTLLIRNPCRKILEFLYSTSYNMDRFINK
Procedure, shortened: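 Target-binding component of the simultaneous population PK/PD fit. Drug in the central compartment binds HSD-1 with a second-order association constant (Kon) to form a complex. The complex dissociates with a first-order constant (Koff). Rtotal is the total HSD-1 amount. Data were pooled plasma concentrations from single- and multiple-dose trials plus urinary HSD-1 activity from multiple-dose cohorts. Kd was derived as Koff/Kon, and IIV was exponential.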

[5] = test system: HSD-2; conditions: cited from earlier work
[6] = single dose of 0.7 mg SPI-62, plasma; cited from earlier work
[7] = target: T2, HSD-1; conditions: earlier TMDD model; cited from earlier work
[8] = target: T1, hepatic HSD-1; conditions: cited from earlier work

T1 sequence (P28845 whole entry): as above

Compound	Hepatic HSD-1 inhibition [1]	Inhibition of hepatic HSD-1 [2]	Ki [3]	Kd [4]	Kd, ratio of Koff and Kon ([4]; calculated from TMDD model estimates)	Target capacity (Rtot) expressed as amount of SPI-62 ([4]; corresponds to 5460 nmol)	Kon, second-order association rate constant ([4]; estimated, final PK/PD model)	Activity on HSD-2 [5]	Average Cmax [6]	Rmax, capacity of the target, estimated using PK data alone [7]	Hepatic HSD-1 inhibition on day 6 ([8]; after single low dose, 6-day wash out, day 6)	HSD-1 inhibition after repeated doses ([8]; all low dose groups (0.2 mg with 3 mg loading dose, 0.4, 0.7, 2 mg QD))	Return of urinary HSD-1 ratio to baseline ([8]; approximately 16 days after the last dose, lowest dose 0.2 mg)	HSD-1 inhibition (urinary HSD-1 ratio) after the first dose ([8]; first dose of 0.7 mg)	Hepatic HSD-1 inhibition ([8]; following a single dose of 0.7 mg)
CC(C)(C(=O)NC1C2CC3CC1CC(C(N)=O)(C3)C2)N1CCN(c2ccc(C(F)(F)F)cn2)CC1 (stereo not drawn) [ABT-384]	full hepatic HSD-1 inhibition														
Cn1c(-c2ccc(C(N)=O)cc2F)nnc1C(C)(C)Oc1c(F)cc(Cl)cc1F [SPI-62]		almost complete inhibition	5.3 nM	0.0272 nM	0.0272 nM	approximately 2.2 mg	2.34e+06 M⁻¹ s⁻¹	minimal activity	0.02 ng/mL	6070 nmol	> 30%	full HSD-1 inhibition	incomplete return	substantial HSD-1 inhibition	more than 40%
